Experimental data published in ChEMBL document CHEMBL3124791 (J Med Chem, 2014).
Values after ≈ are worked out from the molar mass of the structure shown. Active and inactive are the calls of the source. The rule behind the calls is not given here.

Key:
[1] = tested on: KB; assay: Cytotoxicity against human KB cells by SRB assay; type: functional
Procedure, shortened: (§1)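 Sulforhodamine B growth assay across A-549, KB, P-gp-expressing KBvin and DU145 lines. […] Mean ± SD, at least triplicate.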

[2] = tested on: DU-145; assay: Cytotoxicity against human DU145 cells by SRB assay; type: functional; procedure, shortened: as §1
[3] = tested on: A549; assay: Cytotoxicity against human A549 cells by SRB assay; type: functional; procedure, shortened: as §1
[4] = Cytotoxicity against human KBVIN cells by SRB assay; type: functional; procedure, shortened: as §1
[5] = target: Tubulin; assay: Inhibition of tubulin (unknown origin) polymerization incubated for 15 mins prior to GTP addition measured after 20 mins by turbidimetry; type: protein-complex assay, Homo sapiens
[6] = Aqueous solubility of the compound in phosphate buffer at pH 7.4 after 4 hrs by HPLC-UV method; type: physicochemical; conditions: pH 7.4, 4 h
[7] = target: T1, Tubulin (Homo sapiens) (UniProt P68371+Q9H4B7+P0DPH7+P68366+Q13509+Q71U36+P04350+Q3ZCM7+P07437+P68363+Q9BQE3+Q6PEY2+Q13885+Q9BVA1+Q9BUF5); assay: Displacement of [3H]colchine from tubulin (unknown origin) at 1 uM after 10 mins; type: protein-complex assay
[8] = target: T1, Tubulin (Homo sapiens); assay: Displacement of [3H]colchine from tubulin (unknown origin) at 5 uM after 10 mins; type: protein-complex assay
[9] = tested on: Liver microsome; assay: Half life in human liver microsomes at 1 uM by LC-MS analysis; type: ADME
[10] = tested on: MCF7; assay: Antitumor activity against human MCF7 cells xenografted in athymic Balb/c nu/nu mouse assessed as tumor growth inhibition at 4 mg/kg, iv administered as Q3D X 6 regimen; type: functional
Procedure, shortened: (§2)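 At 100–300 mm3 tumors, mice sorted into treated and control groups (n = 7). Dosing 4 mg/kg i.v. every 3 days; vehicle 5% PEG400/PBS. Stopped when control tumors reached about 1500 mm3; tumors excised and weighed. Inhibitory rate = [1 − mean treated/control tumor weight] × 100; body weight and deaths recorded.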

[11] = tested on: Mus musculus; assay: Toxicity in athymic Balb/c nu/nu mouse xenografted with human MCF7 cells assessed as change in body weight at 4 mg/kg, iv administered as Q3D X 6 regimen (reference value: 0.10%); type: organism-based; design: dose 4 mg/kg, route intravenous; conditions: in vivo; procedure, shortened: as §2
[12] = target: T1, Tubulin (Homo sapiens); assay: Inhibition of tubulin polymerization in human A549 cells assessed as disappearance of microtubule network at 100 nM after 24 hrs by Hoechst 33342 staining-based immunocytochemistry relative to control; type: cell-based
[13] = tested on: Mus musculus; assay: Toxicity in athymic Balb/c nu/nu mouse xenografted with human MCF7 cells assessed as death at 4 mg/kg, iv administered as Q3D X 6 regimen; type: organism-based; design: dose 4 mg/kg, route intravenous; conditions: in vivo; procedure, shortened: as §2
[14] = organism: Canis lupus familiaris; conditions: 10 uM
[15] = target: T1, Tubulin (Homo sapiens); assay: Inhibition of tubulin polymerization in human A549 cells assessed as disappearance of microtubule network at 3 nM after 24 hrs by Hoechst 33342 staining-based immunocytochemistry relative to control; type: cell-based
Procedure, shortened: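 A549 cells exposed to compound 24 h (0.1% DMSO control), fixed in 4% paraformaldehyde, permeabilized with 0.1% Triton X-100, blocked with 5% BSA. Stained with anti-α-tubulin (1:2000, 2 h) and a fluorescent anti-mouse secondary (1 h), nuclei with Hoechst 33342. Imaged at 20× for microtubule network loss.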

[16] = organism: Canis lupus familiaris; assay: (§3) Competitive inhibition of dog brain tubulin using colchicine as substrate incubated for 45 mins prior to substrate addition measured after 45 mins by fluorescence assay
Procedure, shortened: (§4)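 Dog brain tubulin 4 μM in 25 mM PIPES pH 6.8, 1 mM EGTA, 3 mM MgCl2, preincubated with compound (0.1–10 μM) 45 min at 37 °C. […] Mean ± SD, at least three replicates.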

[17] = as §3; design: species or system Canis lupus familiaris; procedure, shortened: as §4
[18] = tested on: A549; assay: Cell cycle arrest in human A549 cells assessed as accumulation at G2/M phase at 3 nM after 24 hrs by propidium iodide staining-based FACS analysis; type: functional
Procedure, shortened: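 A549 cells treated 24 h (0.1% DMSO control), washed in PBS, fixed in 70% ice-cold ethanol at 4 °C for 24 h. RNase (0.05 mg/mL, 37 °C, 30 min), then propidium iodide 0.05 mg/mL for 30 min at rt in the dark. Cell-cycle distribution read by flow cytometry.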

[19] = tested on: A549; assay: Cell cycle arrest in human A549 cells assessed as accumulation at G2/M phase after 24 hrs by propidium iodide staining-based FACS analysis; type: functional
[20] = organism: Canis lupus familiaris; assay: Competitive inhibition of dog brain tubulin using BODIPY FL-vinblastine as substrate at 30 to 100 uM incubated for 30 mins prior to substrate addition measured after 30 mins by fluorescence assay
Procedure, shortened: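 Tubulin 4 μM from fresh dog brain in 25 mM PIPES pH 6.8, 1 mM EGTA, 3 mM MgCl2, preincubated with compound (10, 30, 100 μM) 30 min at 37 °C. BODIPY FL-vinblastine 2 μM then added for another 30 min. Fluorescence (ex 470/em 515 nm) decrease converted to % inhibition. Mean ± SD of at least three independent experiments.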

[21] = tested on: A549; assay: Cell cycle arrest in human A549 cells assessed as accumulation at G2/M phase at 300 nM after 24 hrs by propidium iodide staining-based FACS analysis; type: functional

SMILES | GI50 [1] [nM] | GI50 [2] [nM] | GI50 [3] [nM] | GI50 [4] [nM] | other results
COc1ccc2c(c1)CCN2c1nc(Cl)nc2ccccc12 | 227 | 165 | 233 | 197 | –
COc1ccc2c(c1)CCCN(c1nc(Cl)nc3ccccc13)C2 | 11300 | 6810 | 7570 | 5450 | –
COc1ccc2c(c1)C(O)CCN2c1nc(C)nc2ccccc12 (centres undefined) | 18 | – | 19 | 17 | IC50 [5]: 970 nM; solubility [6]: 8.72 µg/mL (≈ 27.1 µM); inhibition [7]: 75%; inhibition [8]: 94%; t1/2 [9]: 42.44 min
COc1ccc2c(c1)OCCN2c1nc(Cl)nc2ccccc12 | 153 | 169 | 199 | 195 | –
COc1ccc2c(c1)CCCCN2c1nc(Cl)nc2ccccc12 | 227 | 165 | 191 | 197 | –
COc1ccc2c(c1)CCCN2c1nc(C)nc2ccccc12 | – | – | – | – | inhibition in vivo at 4 mg/kg [10]: 47.3%; Activity [11]: -15.7%
CC(=O)O[C@H]1C(=O)[C@@]2(C)[C@H]([C@H](OC(=O)c3ccccc3)[C@]3(O)C[C@H](OC(=O)[C@H](O)[C@@H](NC(=O)c4ccccc4)c4ccccc4)C(C)=C1C3(C)C)[C@]1(OC(C)=O)CO[C@@H]1C[C@@H]2O [PACLITAXEL] | 6.4 | 6 | 7.6 | 1210 | inhibition [12]: inactive
COc1ccc2c(c1)N(C)C(=O)CN2c1nc(C)nc2ccccc12 | 17 | 22 | 19 | 25 | IC50 [5]: 1300 nM; solubility [6]: 4.2 µg/mL (≈ 12.6 µM); inhibition in vivo at 4 mg/kg [10]: 51%; Activity [11]: 2.28%; inhibition [7]: 82%; inhibition [8]: 96%; t1/2 [9]: 22 min; Activity [13]: Non-toxic
COc1ccc2c(c1)CCN2c1nc(C)nc2ccccc12 | 320 | 243 | 268 | 216 | –
COc1ccc2c(c1)CCCN2c1nc(Cl)nc2ccccc12 | – | – | – | – | inhibition in vivo at 4 mg/kg [10]: 22.9%; Activity [11]: -7.9%; Activity [13]: Non-toxic
Cc1ccc2c(c1)CCCN2c1nc(C)nc2ccccc12 | 204 | 187 | 211 | 176 | –
Cc1nc(N2CCCc3cc(Br)ccc32)c2ccccc2n1 | 178 | 198 | 211 | 169 | –
COc1ccc2c(c1)C(=O)CCN2c1nc(Cl)nc2ccccc12 | 28 | 31 | 27 | 33 | –
CC[C@]1(O)C[C@H]2CN(CCc3c([nH]c4ccccc34)[C@@](C(=O)OC)(c3cc4c(cc3OC)N(C=O)[C@H]3[C@@](O)(C(=O)OC)[C@H](OC(C)=O)[C@]5(CC)C=CCN6CC[C@]43[C@@H]65)C2)C1 | – | – | – | – | inhibition [14]: 50%
Cc1ccc2c(c1)CCCN2c1nc(Cl)nc2ccccc12 | 48 | 57 | 43 | 46 | –
COc1ccc2c(c1)NC(=O)CN2c1nc(C)nc2ccccc12 | 2.3 | 1.9 | 3.2 | 2.2 | inhibition [15]: Active; inhibition [16]: Dose-dependent effect; IC50 [17]: 550 nM; inhibition [7]: 93%; inhibition [8]: 99%; Activity [18]: Active; t1/2 [9]: 54.81 min; Activity [13]: Toxic; Activity [19]: Dose-dependent effect; inhibition [20]: inactive
COc1ccc2c(c1)C(=O)CCN2c1nc(C)nc2ccccc12 | 19 | 21 | 24 | 21 | IC50 [5]: 940 nM; solubility [6]: 1.21 µg/mL (≈ 3.79 µM); inhibition [7]: 56%; inhibition [8]: 87%; t1/2 [9]: 20.89 min
COc1ccc2c(c1)OCCN2c1nc(C)nc2ccccc12 | 211 | 198 | 189 | 169 | –
COc1cc2c(c(OC)c1OC)-c1ccc(OC)c(=O)cc1[C@@H](NC(C)=O)CC2 | – | – | – | – | Activity [21]: Active; Activity [19]: Dose-dependent effect
COc1ccc2c(c1)CCCN(c1nc(C)nc3ccccc13)C2 | 19600 | 14600 | 16700 | 14800 | –
COc1ccc2c(c1)CCCCN2c1nc(C)nc2ccccc12 | 19 | 18 | 21 | 20 | IC50 [5]: 870 nM; solubility [6]: 2.94 µg/mL (≈ 9.2 µM); inhibition [7]: 46%; inhibition [8]: 89%; t1/2 [9]: 24.85 min
